# Experimental data: ChEMBL document CHEMBL4513216, “Probing the Open Global Health Chemical Diversity Library for Multistage-Active Starting Points for Next-Generation Antimalarials” (ACS Infect Dis, 2020)
# Assay: Toxicity liver stage against HepG2, at 10uM
# Assay type: cell-based
# Parameters: test concentration 10 uM, cell line HepG2-A16-CD81EGFP
# Conditions: human, HepG2-A16-CD81EGFP cells; read-out: INHIBITION
# Method in brief: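 Uninfected HepG2-A16-CD81EGFP cells, 3 × 10^3 per well, 1536-well, plated on prespotted compound at 10 μM final, parasite-free screening media added to match infected plates; puromycin 10 μM positive, DMSO 0.5% negative; run in parallel with 48 h PbLuc assay at 37 °C, 5% CO2; viability by CellTiter-Glo luminescence, normalized to controls.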
row,Structure (SMILES),cytotoxicity at 10 µM
1,CCC1(CC)Cc2ccccc2-c2nc(CN(C)C)nc(O)c21,-8.95%
2,CCOC(=O)C1CC2(CCCCC2)N2CCC(=O)N12 (centres undefined),2.63%
3,C[C@@H](CO)NC(=O)c1ccc2nc(NS(C)(=O)=O)sc2c1,6.84%
4,CCOCC(=O)NCC(Cc1cccc(F)c1)N1CCCCC1=O (centres undefined),-1.89%
5,CNC(=O)CN1CCC(c2nn(C)c(=O)n2-c2ccccc2)CC1,-14%
6,COC(=O)c1sccc1S(=O)(=O)N1CCC(Oc2cnccn2)CC1,9.32%
7,COC[C@@H]1CCC[C@]12CN(S(=O)(=O)c1cccs1)CCO2,-5.73%
8,O=C(Cc1ccccc1)N1CC[C@@H]2CNS(=O)(=O)[C@@H]2CC1,-9.88%
9,Cn1cccc1C(=O)N1CC[C@H]2[C@@H]1CCC(=O)N2CC1CC1,-11.1%
10,NC(=O)c1ccc2c(c1)nc1n2CCN(Cc2cccnc2)C1,10.3%
11,O=C(O)c1ccc2ccc(N3CCN(CC4CC4)CC3)n2c1,7.25%
12,CNc1cc(C)nc(C2COCCN2Cc2csc(C)n2)n1 (centres undefined),1.45%
13,CC(C)Cn1nc(-c2ccc(C(=O)O)cc2)cc1-c1ccc(F)cc1,8.88%
14,COc1ccc(S(=O)(=O)N2CCC[C@@H]3CN(C(=O)C4CC4)C[C@@H]32)cc1,14.7%
15,COCC(=O)N1CCC(c2cccc(Cc3ccc(F)cc3)n2)CC1,10.3%
16,COc1ccccc1Cc1nnc(SCCS(C)(=O)=O)o1,5.89%
17,O=C(Cc1ccc2c(c1)CCCC2)Nc1cccnc1N1CCSCC1,11.4%
18,COc1cccc2c1CCCCN2C(=O)c1oc(C)nc1C,3.3%
19,c1cnnc(N2CCCC(NCc3cccc4c3OCO4)C2)c1 (centres undefined),2.97%
20,CNS(=O)(=O)c1ccc(CNC(=O)C2CCCO2)cc1 (centres undefined),2.45%
21,Cn1cc(C2CN(C(=O)Cc3coc(-c4ccccc4)n3)CCO2)cn1 (centres undefined),-12.4%
22,O=C(c1cccnc1O)N1CCN(Cc2ccccc2F)CC1,5.57%

row,Structure (SMILES),cytotoxicity at 10 µM
1,O=C(Nc1cccc(CN2CCOC2=O)c1)N1CCCC1,-3.54%
2,CCCC1CCCN(C(=O)Nc2ccc(F)c(C(N)=O)c2)CC1 (centres undefined),-2.27%
3,CSCCC(=O)N1CCCC1c1nnc2n1CCCCC2 (centres undefined),-5.79%
4,CCc1nnc2n1CCN(C(=O)c1cnn(C)c1C1CC1)C2,-6.93%
5,CC(Cn1cccn1)C(=O)N1CCC(Nc2cccnn2)CC1 (centres undefined),-9.28%
6,CCc1[nH]n(C)c(=N)c1-c1ccc2c(c1)OCO2,-45.1%
7,Cc1ccc2cc(C(=O)N3CCS(=O)(=O)CC3)[nH]c2c1,-56.3%
8,Cc1nc(CN(CCS(C)(=O)=O)C(C)C)cs1,-44.2%
9,O=C(CN1CCN(CCO)CC1)NCc1ccc(Cl)s1,9.3%
10,Cc1ccc(CNC(=O)CN(C)CC2CCN(CCO)CC2)s1,9.83%
11,CC(O)CC(C)(C)CNS(=O)(=O)c1cccc(Cl)c1C#N (centres undefined),-6.03%
12,COCCOC1CCN(C(=O)NCc2cc(C)oc2C)CC1,-4.23%
13,Cc1c(C(=O)NS(=O)(=O)c2ccsc2)cnn1CC(C)C,11.6%
14,CC(C)Cc1noc(CN2CCC(NC(=O)c3cccs3)CC2)n1,-17.9%
15,O=C(CC1CC1)N[C@@H]1CN(C(=O)c2cccs2)C[C@@H]2CCCO[C@@H]21,-113%
16,CC(C)N1C(=O)C[C@H]2[C@@H]1CCN2C(=O)c1ccco1,-99%
17,CCS(=O)(=O)NCC1Cn2nnc(-c3ccccc3)c2CO1 (centres undefined),-75.4%
18,Cc1ccc2c(n1)N(CCN(C)C)CCN(C(=O)c1ccco1)C2,-65.8%
19,CCOCC1CN(C(=O)Cc2ccccn2)Cc2cnn(CC)c21 (centres undefined),-68.9%
20,Cn1cc(CN2CCC3(CCCN3S(C)(=O)=O)CC2)cn1,1.59%
21,Cc1ccsc1C(=O)N1Cc2ccccc2C2(CCN(C)CC2)C1,2.6%
22,O=C1CCc2cc(NC(=O)N3CCCN(Cc4cccs4)CC3)ccc21,-11.1%

row,Structure (SMILES),cytotoxicity at 10 µM
1,CN1CCC(N2CCC(CN(Cc3ccncc3)C3CCC3)CC2)CC1,-7.19%
2,CCCc1cc(CNc2cc(CCC)nc3ccnn23)on1,-6.75%
3,Cc1nc2cc(CNC(=O)C3CC(=O)N(C4CCCC4)C3)ccc2n1C (centres undefined),-2.37%
4,CCCc1nnc(NC(C)c2ccc3c(c2)OCCO3)o1 (centres undefined),0.965%
5,COc1cccc2c1OCC(NCc1cnn(-c3ccccc3F)c1)C2 (centres undefined),1.68%
6,CCC1(CO)CCCN(C(=O)c2ccc(N3CCN(C)CC3)cc2)C1 (centres undefined),-4.71%
7,Cc1ccc(N2CCN(C3CCc4ccccc4C3)CC2)nn1 (centres undefined),-0.75%
8,CC(C)NS(=O)(=O)c1cc(C(=O)O)cc(-c2ccccc2C#N)c1,-3.73%
9,Cc1ccccc1C(C(=O)N(C)CCc1cn[nH]c1)N(C)C (centres undefined),-5.86%
10,Cc1nc(CN2CCC3(CCCO3)CC2)c2ccccn12,2.07%
11,CCSc1ccc(C(=O)N2CC[C@](O)(CC)[C@H](O)C2)s1,-7.17%
12,CN(C)c1nc2c(c(=O)[nH]1)Cc1ccccc1OC2,-104%
13,CCOc1ccc2[nH]c(=O)c(CN(C)CCc3cn[nH]c3)cc2c1,25.9%
14,Cc1ccccc1SC1CCN(C(=O)CCCS(N)(=O)=O)CC1,-7.76%
15,CCCN1CCN(C(=O)c2cc[nH]n2)[C@H]2CS(=O)(=O)C[C@H]21,2.29%
16,Cn1cc(C2=CCN(CCCOc3ccc(C(N)=O)cc3)CC2)cn1,6.39%
17,CC(C)c1cc(N2CCC(N(C)C)C2)n2nccc2n1 (centres undefined),-0.869%
18,Cn1c(=O)oc2ccc(NC(=O)N3CCOCC3)cc21,-5.09%
19,O=C(Nc1ccc(-n2cccn2)cc1)N1CCOCC(O)C1 (centres undefined),-46.8%
20,CC(C)(C)c1cn(C2CCN(C(=O)c3cncnc3)CC2)nn1,13%
21,CCCC(=O)NCC1CCCN(Cc2cc(C)c(C)o2)C1 (centres undefined),8.82%
22,Cc1nc[nH]c1CNC1CC(=O)N(CCc2cccc(Cl)c2)C1 (centres undefined),-135%

row,Structure (SMILES),cytotoxicity at 10 µM
1,COc1cccc(-c2cccc(N3CCC(N[C@@H]4CCOC4)CC3)c2)c1,-12.7%
2,COc1ccc(OCc2nc(C(=O)N3CCCNC(=O)C3)co2)cc1,-45.1%
3,CN1CCCC1CCn1ccnc1-c1nc2ccccc2[nH]1 (centres undefined),5.47%
4,CC(C)c1nnsc1CNC(=O)C1CCCN(C(=O)N(C)C)C1 (centres undefined),-7.73%
5,COc1cccc(-c2n[nH]c3c2CN(C(=O)c2cccc(=O)[nH]2)CC3)c1,-5.66%
6,CCN1CCCC1CN(Cc1ccoc1)CC1CCN(CCOC)CC1 (centres undefined),-2.64%
7,Cc1ncc(CN2CCC(n3cc(-c4ccc(F)cc4)nn3)CC2)cn1,5.48%
8,CN1CC2(CCN(Cc3ncc[nH]3)CC2)CC1=O,-1.52%
9,Cc1csc2c(N3CCC(NCCc4ccnn4C)CC3)ncnc12,0.429%
10,Cc1cc(-c2n[nH]c3c2CN(S(=O)(=O)c2ccsc2)CC3)c(C)o1,-15.8%
11,CCCN(CCOC)c1nc(C)nc2sccc12,-134%
12,O=C1CCCCN1CCC(=O)N1CCCCC1c1ccc(F)cc1 (centres undefined),-41.7%
13,CC(C)c1nc(C2CCCN2Cc2ccncc2Cl)no1 (centres undefined),-2.83%
14,Cc1[nH]ncc1C(=O)N1CCCN(Cc2nccn2C(C)C)CC1,-6.33%
15,COc1cccc2cc(CNC(=O)N3CCC(N4CCCC4)C3)oc12 (centres undefined),-2.69%
16,CN(C(=O)Cc1cccs1)C1CCN(c2ccccn2)CC1,-3.54%
17,CC(Oc1ccccc1)C(=O)N1CCCN(Cc2nccn2C)CC1 (centres undefined),0.471%
18,Cn1ncc2c(=O)[nH]c(CN(Cc3ccco3)C3CCCC3)nc21,20.8%
19,CC(C)N(C)S(=O)(=O)N(C)Cc1ccc2c(c1)OCO2,-0.0868%
20,Cc1cc(CN(C)C2CCCN(Cc3noc(C4CC4)n3)C2)no1 (centres undefined),-10.8%
21,CCc1c(C(=O)N2CCN(CC(N)=O)CC2)cnn1C(C)(C)C,-1.77%
22,Cn1cnc2c1CCN(Cc1nc(COc3ccc(F)cc3)no1)C2,-7.22%

row,Structure (SMILES),cytotoxicity at 10 µM
1,COc1ccc(-c2noc(CNC(C)Cn3cccn3)n2)c(OC)c1 (centres undefined),-0.144%
2,O=C(c1ccc[nH]1)N1CCCC(c2cc(C(F)(F)F)[nH]n2)C1 (centres undefined),2.04%
3,Cc1csc(CNC(=O)N(C)Cc2cnn(C)c2)n1,-1.57%
4,Cc1nc(C)n(CC2CN(CCOc3ccccc3F)CCO2)n1 (centres undefined),-1.44%
5,CC(C)C(NC(=O)Cn1ccc(=O)n(C)c1=O)c1ccc(F)cc1 (centres undefined),-9.9%
6,Clc1ccc(OCCCN2CCN(c3cnccn3)CC2)cc1,-8.11%
7,CCc1nc(CN2CCCN(C(=O)COCC3CC3)CC2)cs1,-5.2%
8,Cn1nc(COc2cccnc2)c2c1CCN(c1cnccn1)C2,1.34%
9,Cc1noc([C@@H]2C[C@H]3OCC[C@H]3N(Cc3sccc3C)C2)n1,-69.1%
10,CCS(=O)(=O)NC[C@]12COC[C@H]1CN(Cc1ccsc1)C2,6.37%
11,CCOc1ncnc2c1CCN(C(=O)c1ccncc1F)CC2,-76.6%
12,Cc1ccc(N2CCC3(CCCN3Cc3ccn(C)n3)CC2)nn1,11.6%
13,CNC(=O)COC1COC2(CCN(c3ccc(C)nn3)CC2)C1 (centres undefined),-0.419%
14,Cc1cncc(C(=O)N2CC[C@@]3(C[C@H](NS(C)(=O)=O)CCO3)C2)c1,-73.6%
15,COCCN1CCC2(CC1)CC(NCc1cncn1C)c1ccccc12 (centres undefined),-8.13%
16,c1ccc(OCC2C[C@@H]3[C@@H](C2)OCCN3Cc2ccoc2)nc1 (some centres undefined),-0.514%
17,CN1CCN(C2COC3(CCN(Cc4ccsc4)CC3)C2)CC1 (centres undefined),-77.1%
18,c1coc(CN2CC[C@H]3O[C@@H](COCC4CC4)CC[C@H]32)c1,-137%
19,Cc1ccc(CN2CCc3onc(C(=O)NCCN(C)C)c3C2)o1,5.9%
20,CCS(=O)(=O)NC[C@]12COC[C@H]1CN(Cc1ccncc1)C2,6.01%
21,Cc1c(C2N3CC4(C(C)C)CN2CC(C(C)C)(C3)C4=O)[nH]c(=O)[nH]c1=O (centres undefined),8.71%
